This note sets out measurements from ChEMBL document CHEMBL1135737, “Water stability and cytotoxic activity relationship of a series of ferrocenium derivatives. ESR insights on the radical production during the degradation process” (J Med Chem, 2002).

By IC50 is commonly meant the midpoint of a concentration-inhibition curve.

Experiment [1] relates to MCF7. Briefly: In vitro cytotoxicity of compound against MCF-7 cell line expressed as percent of viable cells compared to untreated control at a concentration of 100 uM. The experiment is classed as functional, cell-based. Particulars: Homo sapiens. Put shortly: (§1)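 First screen: exponential-phase MCF-7 cells (DMEM with 25 mM HEPES, 10% FCS, 37 °C, 5% CO2), 250000/well, given the ferrocenium salt 5–500 μM continuously for 48 h from 24 h after seeding. MTT (5 mg/mL in saline) added for 60 min; formazan read at 570 nm with 690 nm correction. Percent viable versus untreated control; mean of three replications.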

The test system of experiment [2] is MCF7. Briefly: In vitro cytotoxicity of compound against MCF-7 cell line expressed as percent of viable cells compared to untreated control at a concentration of 500 uM. It counts as functional, cell-based. Particulars: Homo sapiens. Put shortly: as §1
Experiment [3] concerns MCF7. Briefly: In vitro cytotoxicity of compound against MCF-7 cell line expressed as percent of viable cells compared to untreated control at a concentration of 10 uM. It counts as functional, cell-based. Particulars: Homo sapiens. Put shortly: as §1
The test system of experiment [4] is MCF7. Briefly: In vitro cytotoxicity of compound against MCF-7 cell line expressed as percent of viable cells compared to untreated control at a concentration of 5 uM. The experiment is classed as functional, cell-based. The note with it: Homo sapiens. An outline of the steps: as §1
In experiment [5] the test system is MCF7. Briefly: In vitro cytotoxicity of compound against MCF-7 cell line expressed as percent of viable cells compared to untreated control at a concentration of 50 uM. The experiment is classed as functional, cell-based. The note with it: Homo sapiens. An outline of the steps:
as §1

The subject of experiment [6] is MCF7. Briefly: Concentration required to reduce to 50% the number of MCF-7 cells with respect to untreated control after exposure to compound for 12 h. It counts as functional, cell-based, Homo sapiens. An outline of the steps:
(§2)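 MCF-7 cells (DMEM with 25 mM HEPES, 2 mM L-glutamine, 10% FCS; 37 °C, 5% CO2) in exponential growth, 250000 cells/well, dosed after 24 h at 10, 50, 100, 500 μM for 2, 12, 24 or 48 h. Medium then replaced; MTT read at 570 nm (690 nm background) 5 days from start, versus time-matched washed control. IC50 from three replications.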

In experiment [7] the test system is MCF7. Description: Concentration required to reduce to 50% the number of MCF-7 cells with respect to untreated control after exposure to compound for 2 h. The experiment is classed as functional, cell-based, Homo sapiens. An outline of the steps:
as §2

In experiment [8] the test system is MCF7. Briefly: Concentration required to reduce to 50% the number of MCF-7 cells with respect to untreated control after exposure to compound for 24 h. The experiment is classed as functional, cell-based, Homo sapiens. An outline of the steps:
as §2

The subject of experiment [9] is MCF7. Description: Concentration required to reduce to 50% the number of MCF-7 cells with respect to untreated control after exposure to compound for 48 h. The experiment is classed as functional, cell-based, Homo sapiens. Put shortly: as §2
Experiment [10] concerns MCF7. Description: In vitro cytotoxicity against MCF-7 cell line expressed as percent of viable cells compared to untreated control at a concentration of 10 uM for 24 h. The experiment is classed as functional, cell-based. The note with it: Homo sapiens. Put shortly: (§3)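 Viability in MCF-7 cells (DMEM, 25 mM HEPES, 10% FCS, 37 °C, 5% CO2) seeded 250000/well and treated after 24 h for 24 h. Medium then replaced with fresh; MTT formazan read at 570 nm minus 690 nm, 5 days after treatment start. Percent of the untreated control washed at the same time; mean of three independent experiments.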

In experiment [11] the test system is MCF7. Description: In vitro cytotoxicity against MCF-7 cell line expressed as percent of viable cells compared to untreated control at a concentration of 500 uM for 24 h. The experiment is classed as functional, cell-based. The note with it: Homo sapiens. Put shortly:
as §3

The subject of experiment [12] is MCF7. Briefly: In vitro cytotoxicity against MCF-7 cell line as percent of viable cells compared to control at a concentration of 15 uM. The note with it: Homo sapiens. It counts as functional, cell-based.
Experiment [13] concerns MCF7. Description: In vitro cytotoxicity against MCF-7 cell line as percent of viable cells compared to control at a concentration of 10 uM. It counts as functional, cell-based. Particulars: Homo sapiens.
Experiment [14] deals with MCF7. Briefly: In vitro cytotoxicity against MCF-7 cell line as percent of viable cells compared to control at a concentration of 20 uM. It counts as functional, cell-based. The note with it: Homo sapiens.
The test system of experiment [15] is MCF7. Description: In vitro cytotoxicity against MCF-7 cell line expressed as percent of viable cells compared to untreated control at a concentration of 50 uM for 24 h. It counts as functional, cell-based. Particulars: Homo sapiens. Put shortly: as §3
For experiment [16], the system named is MCF7. Briefly: In vitro cytotoxicity against MCF-7 cell line as percent of viable cells compared to control at a concentration of 30 uM. It counts as functional, cell-based. Particulars: Homo sapiens.
Experiment [17] deals with MCF7. Briefly: In vitro cytotoxicity against MCF-7 cell line as percent of viable cells compared to control at a concentration of 5 uM. The experiment is classed as functional, cell-based. Particulars: Homo sapiens.
For experiment [18], the system named is MCF7. Description: In vitro cytotoxicity against MCF-7 cell line expressed as percent of viable cells compared to untreated control at a concentration of 100 uM for 24 h. It counts as functional, cell-based. The note with it: Homo sapiens. Put shortly:
as §3

The test system of experiment [19] is MCF7. Description: In vitro cytotoxicity against MCF-7 cell line as percent of viable cells compared to control at a concentration of 40 uM. Particulars: Homo sapiens. It counts as functional, cell-based.
Experiment [20] concerns MCF7. Description: In vitro cytotoxicity against MCF-7 cell line expressed as percent of viable cells compared to untreated control at a concentration of 10 uM. It counts as functional, cell-based. The note with it: Homo sapiens. An outline of the steps:
(§4)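 Exponential-phase MCF-7 cells, grown in DMEM with 25 mM HEPES, 2 mM L-glutamine and 10% FCS at 37 °C and 5% CO2, were seeded at 250000 cells/well. After 24 h they got a single agent for 24 h at 10, 20, 35, 50 or 70 μM, then fresh medium. Viability was read by MTT (570 nm, 690 nm background) 5 days from treatment start, as % of untreated control.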

Experiment [21] has as its system MCF7. Briefly: In vitro cytotoxicity against MCF-7 cell line expressed as percent of viable cells compared to untreated control at a concentration of 70 uM. Particulars: Homo sapiens. It counts as functional, cell-based. Put shortly: as §4
The subject of experiment [22] is MCF7. Briefly: In vitro cytotoxicity against MCF-7 cell line expressed as percent of viable cells compared to untreated control at a concentration of 20 uM. It counts as functional, cell-based. Particulars: Homo sapiens. An outline of the steps: as §4
The subject of experiment [23] is MCF7. Description: In vitro cytotoxicity against MCF-7 cell line expressed as percent of viable cells compared to untreated control at a concentration of 35 uM. The experiment is classed as functional, cell-based. The note with it: Homo sapiens. Put shortly: as §4
Experiment [24] deals with MCF7. Briefly: In vitro cytotoxicity against MCF-7 cell line expressed as percent of viable cells compared to untreated control at a concentration of 50 uM. It counts as functional, cell-based. Particulars: Homo sapiens. Put shortly: as §4

Regarding “FERROCENIUM TETRAFLUOROBORATE [listing 1 of 2 here]”, the Viable cells with MCF7 [1] was 99%; with MCF7 [2], 13%; in the experiment on MCF7 [3], 98%; in the experiment with MCF7 [4], 100%; with MCF7 [5], 100%.

With “FERROCENIUM TETRAFLUOROBORATE [listing 2 of 2 here]”, the IC50 is 238 µM with MCF7 [6], 308 µM in the experiment on MCF7 [7], 256 µM in the experiment on MCF7 [8] and 249 µM in the experiment on MCF7 [9].

In the case of BLEOMYCIN [listing 1 of 2 here], in the experiment on MCF7 [8], the half-maximal inhibitory concentration (IC50) is 53 µM.

On to [sequence] TETRAFLUOROBORATE, for which the Viable cells with MCF7 [10] worked out at 99%; with MCF7 [11], 4%; with MCF7 [12] it was 34%; with MCF7 [1] it was 10%; in the experiment on MCF7 [2] it was 11%; in the experiment with MCF7 [13], 88%. The Viable cells in the experiment with MCF7 [14] was found to be 13%; in the experiment on MCF7 [15], 64%; in the experiment with MCF7 [16] it was 7%; in the experiment on MCF7 [3], 88%; in the experiment with MCF7 [17], 94%; in the experiment on MCF7 [4], 100%. For the same substance, the figures for the Viable cells with MCF7 [18], in the experiment with MCF7 [19] and in the experiment on MCF7 [5] were 14%, 3% and 32%, respectively.

DECAMETHYLFERROCENIUM TETRAFLUOROBORATE: the IC50 amounted to 74 µM in the experiment on MCF7 [6], 86 µM with MCF7 [7], 58 µM with MCF7 [8] and 35 µM with MCF7 [9].

For [sequence] ACID TETRAFLUOROBORATE, the Viable cells was determined as 97% in the experiment on MCF7 [1]; 17% in the experiment on MCF7 [2]; 98% in the experiment with MCF7 [3]; 100% in the experiment with MCF7 [4]; 97% in the experiment with MCF7 [5].

Take “1,1'-dimethylferrocenium tetrafluoroborate”: the Viable cells with MCF7 [1] stood at 90%; in the experiment on MCF7 [2], 17%; with MCF7 [3], 100%; in the experiment with MCF7 [4], 99%; in the experiment on MCF7 [5] it was 93%.

As for “FERROCENIUMBORONIC ACID TETRAFLUOROBORATE”, the Viable cells in the experiment with MCF7 [1] was found to be 98%; in the experiment with MCF7 [2], 8%; in the experiment with MCF7 [3], 101%; with MCF7 [4], 102%; in the experiment with MCF7 [5], 101%.

Turning to BLEOMYCIN [listing 2 of 2 here], the Viable cells came out at 69% in the experiment with MCF7 [20]; 51% with MCF7 [21]; 65% in the experiment with MCF7 [22]; 57% with MCF7 [23]; 48% in the experiment on MCF7 [24].
